{"source": "PubChem BioAssay AID504382", "about": "(The Scripps Research Institute Molecular Screening Center, 2011)", "note": "Hit rate of the full screen: of about 2,500 compounds, about 460 (18%) were called active. Not all results are given here. A number with no mark means an inactive call.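 Rule for the calls: active = mean activation above a cutoff of low control average plus 3 SD from the earlier screen (cut at about 12% in these data); inactive = the rest.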", "data": [{"experiment": "compound fluorescence interference without thin filaments, confirmation, artefact control for cardiac RTF calcium sensitizer project, biochemical (AID 504382)", "settings": "IANBD fluorescence interference counterscreen, buffer, EC20 Ca2+; at 7.2 µM; hits give high values; scaled: EC20 calcium 0, EC100 calcium 100", "how_it_was_run": "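Technique: fluorescence, 480/540 nm / Medium: MOPS-based buffer with KCl, MgCl2, EGTA, NTA, DTT, pH 7.2 / Probe or stimulus: calcium at EC20 level, 0.472 mM final / Repeats: triplicate wells per compound / Times: 15 min compound exposure at 25 °C / Measure: compound fluorescence interference relative to control well signal range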", "values": [{"smiles": "N#C/C(=C/c1ccc(N2CCCCCC2)o1)c1ccc(Cl)cc1", "fluorescence artifact activation": "12.3% (active)"}, {"smiles": "COc1ccc(C2(CNC(C)=O)CCCC2)cc1OC", "fluorescence artifact activation": "0.1%"}, {"smiles": "Cc1cc(Cl)ccc1OCC(=O)NCCOc1nc(N2CCOCC2)nc(N2CCOCC2)n1", "fluorescence artifact activation": "0.1%"}, {"smiles": "COc1ccccc1-c1nnc(SCC(=O)Nc2ccc3[nH]c(=O)[nH]c3c2)n1N", "fluorescence artifact activation": "-0.06%"}, {"smiles": "Cc1ccc(C(=O)NN2C(=O)/C(=C/c3cn(C)c4ccccc34)SC2=S)cc1", "fluorescence artifact activation": "7.41%"}, {"smiles": "COCCN(C(=O)CN1CCCc2ccccc21)c1c(N)n(Cc2ccccc2)c(=O)[nH]c1=O", "fluorescence artifact activation": "3.59%"}, {"smiles": "COc1ccc(-n2c(O)c(/C=N/NS(=O)(=O)c3ccc(C)cc3)c3ccccc3c2=O)cc1OC", "fluorescence artifact activation": "12.8% (active)"}, {"smiles": "Cc1ccc(C)c(OCCN2C(=O)NC3(CCc4ccccc4C3)C2=O)c1", "note": "(stereo not given)", "fluorescence artifact activation": "0.24%"}, {"smiles": "C=C(C)c1sc(-c2ccc(Cl)cc2)nc1C", "fluorescence artifact activation": "0.11%"}, {"smiles": "CCNC(=O)/C(C#N)=C/c1c(N2CCN(Cc3ccc4c(c3)OCO4)CC2)nc2c(C)cccn2c1=O", "fluorescence artifact activation": "0.06%"}, {"smiles": "O=C(CSc1nc2ccccc2s1)NNC(=S)Nc1ccccc1", "fluorescence artifact activation": "193% (active)"}, {"smiles": "Cc1cccc(NC(=O)CN2C(=O)N/C(=C/c3ccc(C)s3)C2=O)c1", "fluorescence artifact activation": "0.09%"}, {"smiles": "COc1ccccc1-[n+]1c(C)cc(/C=C2\\Sc3ccccc3N2C)cc1C", "fluorescence artifact activation": "0.15%"}, {"smiles": "O=C(c1ccccc1)c1ccccc1C(=O)c1ccccc1", "fluorescence artifact activation": "0.23%"}, {"smiles": "CC1(C)CC(CC(=O)Nc2nccs2)(c2ccccc2)CCO1", "note": "(stereo not given)", "fluorescence artifact activation": "239% (active)"}, {"smiles": "COc1cc(C(=O)NCc2nnc(SCC(=O)Nc3ccc4c(c3)OCO4)o2)cc(OC)c1OC", "fluorescence artifact activation": "35.2% (active)"}, {"smiles": "COc1ccc(/C=N/NC(=O)C(Cc2c[nH]c3ccccc23)NC(=O)OCC(C)C)cc1[N+](=O)[O-]", "note": "(stereo not given)", "fluorescence artifact activation": "0.1%"}, {"smiles": "O=C(Nc1ccc(Cl)c(Cl)c1)Nc1ccc([N+](=O)[O-])cn1", "fluorescence artifact activation": "8.85%"}, {"smiles": "Cc1ccc(-c2nc(NC(=O)CSc3cc(C)c4ccccc4n3)ns2)cc1", "fluorescence artifact activation": "0.03%"}, {"smiles": "Cc1ccc(Cn2c(Sc3nnc(C)s3)nc3c2c(=O)[nH]c(=O)n3C)cc1", "fluorescence artifact activation": "42.6% (active)"}, {"smiles": "CC(=O)Nc1ccccc1C(=O)C(=O)Nc1ccc(F)c(Cl)c1", "fluorescence artifact activation": "0.02%"}, {"smiles": "CCCC(NC(=O)CCc1c(C)c2cc3c(-c4ccccc4)coc3cc2oc1=O)C(=O)O", "note": "(stereo not given)", "fluorescence artifact activation": "35.8% (active)"}, {"smiles": "CCN(CC(=O)Nc1ccccc1C(=O)NC1CC1)Cc1cccs1", "fluorescence artifact activation": "25.6% (active)"}, {"smiles": "O=S(=O)(O)c1nc2ccccc2n1Cc1ccccc1", "fluorescence artifact activation": "16.5% (active)"}, {"smiles": "CC1=C(C#N)C(=O)OC(C)(C)C1", "fluorescence artifact activation": "0.01%"}, {"smiles": "N=C1/C(=C\\c2coc3ccc(O)cc3c2=O)C(=O)N=C2SC=CN12", "fluorescence artifact activation": "-0.02%"}, {"smiles": "O=C1c2ccccc2C(=O)N1CC1=NCCc2ccccc21", "fluorescence artifact activation": "0.03%"}, {"smiles": "CCOC(=O)c1c(NC(=O)c2ccno2)c2cc([N+](=O)[O-])ccc2n1C", "fluorescence artifact activation": "0%"}, {"smiles": "Cc1ccc(Cn2c(O)c(N=NC(=S)Nc3ccccc3F)c3cc(S(=O)(=O)N4CCOCC4)ccc32)cc1", "fluorescence artifact activation": "5.72%"}, {"smiles": "CC1(C)CC2(CCCN(C(=S)Nc3ccccc3)C2)CCO1", "note": "(stereo not given)", "fluorescence artifact activation": "0.12%"}, {"smiles": "NC(=S)Nc1c(Cl)cccc1Cl", "fluorescence artifact activation": "-0.03%"}, {"smiles": "CC(C)CC[C@@H](O)[C@](C)(O)C1CC[C@@]2(O)C3=CC(=O)[C@@H]4C[C@@H](O)[C@@H](O)C[C@]4(C)C3CC[C@]12C", "note": "(stereo not given in full)", "fluorescence artifact activation": "79.3% (active)"}, {"smiles": "C=CCNC(=O)c1cccc2c1C(=O)c1ccc(N3CCCC3)cc1S2(=O)=O", "fluorescence artifact activation": "0.04%"}, {"smiles": "C/C(=N\\NC(=O)c1cc2c(s1)CCC(C)C2)c1ccc[nH]1", "note": "(stereo not given)", "fluorescence artifact activation": "0.04%"}, {"smiles": "Cc1[nH]c(=S)c(C#N)c(C)c1CCC#N", "fluorescence artifact activation": "10.6%"}, {"smiles": "Cc1ccc(/C=C/c2ccc(N(C)C)cc2)[n+](C)c1", "fluorescence artifact activation": "1.46%"}, {"smiles": "COc1[nH]c(/N=C/c2ccccc2)c(C#N)c1C#N", "fluorescence artifact activation": "0.1%"}, {"smiles": "C/C(=C\\C=C(C#N)C#N)c1cc(C#N)c(N)o1", "fluorescence artifact activation": "3.09%"}, {"smiles": "CCOC(=O)c1cn(-c2ccc(F)c(F)c2F)c2c(F)c(F)c(F)cc2c1=O", "fluorescence artifact activation": "0.24%"}, {"smiles": "CCc1ccc2c(COC(=O)CNS(=O)(=O)c3ccc(NC(C)=O)cc3)cc(=O)oc2c1", "fluorescence artifact activation": "2.6%"}, {"smiles": "O=C(c1ccccc1)c1ccncc1", "fluorescence artifact activation": "0.03%"}, {"smiles": "CC(C)(C)OC(=O)N1CC=C2C(C#N)=C(N)C(C#N)(C#N)C(c3cccs3)C2C1", "note": "(stereo not given)", "fluorescence artifact activation": "-0.03%"}, {"smiles": "Cn1cc(Cl)c(-c2nc3ccccc3[nH]2)n1", "fluorescence artifact activation": "2.42%"}, {"smiles": "CC1=CC=CN2CC(O)CN=C12", "note": "(stereo not given)", "fluorescence artifact activation": "3.77%"}, {"smiles": "CCN(CC)c1ccc(/C=C(/C#N)C(=O)NCc2ccccc2)o1", "fluorescence artifact activation": "0.1%"}, {"smiles": "COc1cc2c(cc1[N+](=O)[O-])-c1ccccc1C2", "fluorescence artifact activation": "70.4% (active)"}, {"smiles": "Cc1ccc(-n2c(C)cc(C(=O)COC(=O)c3ccc[nH]c3=O)c2C)cc1", "fluorescence artifact activation": "-0.02%"}, {"smiles": "CC(Oc1ccc(F)cc1)C(=O)Nc1sc2c(c1C(=O)NCc1cccnc1)CCCC2", "note": "(stereo not given)", "fluorescence artifact activation": "9.94%"}, {"smiles": "COc1ccc(-c2csc(N3CCN(c4cc5c(cc4Cl)nc(-c4ccncc4)n5CCOCCO)CC3)n2)cc1", "fluorescence artifact activation": "-0.09%"}, {"smiles": "CCOC(=O)Cn1nc2sc3ccccc3n2c(=O)c1=O", "fluorescence artifact activation": "-0.05%"}]}]}
